Experimental data as given in ChEMBL document CHEMBL4715813, “Allicin-inspired pyridyl disulfides as antimicrobial agents for multidrug-resistant Staphylococcus aureus” (Eur J Med Chem, 2018).
≈ marks a conversion by molar mass, not a printed value.

What was measured:
Bacillus anthracis = experiment: Antibacterial activity against Bacillus anthracis Sterne 34F2 assessed as zone of inhibition by disc diffusion method; format: functional
Staphylococcus aureus [1] = experiment: Antibacterial activity against methicillin-susceptible Staphylococcus aureus ATCC 25923 in presence of 10% v/v serum; format: functional
Acinetobacter baumannii [2] = experiment: Antibacterial activity against Acinetobacter baumannii ATCC 19606 assessed as zone of inhibition by disc diffusion method; format: functional
Staphylococcus aureus [3] = experiment: Antibacterial activity against linezolid-resistant Staphylococcus aureus assessed as bacterial growth inhibition incubated for 20 hrs by broth dilution method; format: functional
In short: (§1)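 Broth microdilution: 0.5 McFarland suspension from an overnight culture, diluted 1:100 in cation-adjusted Mueller Hinton broth (CAMHB), given serial dilutions of test agent for 20 h at 37 °C. MIC is the lowest concentration with no visible growth.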

Staphylococcus aureus [4] = experiment: Antibacterial activity against methicillin-susceptible Staphylococcus aureus ATCC 25923 in presence of 0.05% v/v albumin; format: functional
Staphylococcus aureus [5] = experiment: Antibacterial activity against vancomycin-resistant Staphylococcus aureus HIP11714 assessed as inhibition of bacterial growth incubated for 20 hrs by broth microdilution method; format: functional; conditions: HIP11714, 20 h; in short: as §1
Staphylococcus aureus [6] = experiment: Antibacterial activity against vancomycin-intermediate resistant Staphylococcus aureus Mu50 ATCC 700699 assessed as bacterial growth inhibition incubated for 20 hrs by broth dilution method; format: functional; in short: as §1
Escherichia coli = experiment: Antibacterial activity against beta-lactam resistant Escherichia coli BAA 2326 assessed as zone of inhibition by disc diffusion method; format: functional
Staphylococcus aureus [7] = experiment: Bactericidal activity against vancomycin-intermediate resistant Staphylococcus aureus Mu50 ATCC 700699 assessed as bacterial killing incubated for over night; format: functional
In short: (§2)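 For MBC, 5 μL from each well was spotted on agar and incubated overnight; MBC is the lowest concentration with no visible growth. Ratio taken as MBC over MIC.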

Staphylococcus aureus [8] = experiment: Antibacterial activity against methicillin-resistant Staphylococcus aureus ATCC 43300 assessed as bacterial growth inhibition incubated for 20 hrs by broth dilution method; format: functional; in short: as §1
Pseudomonas aeruginosa = experiment: Antibacterial activity against Pseudomonas aeruginosa ATCC 15422 assessed as zone of inhibition by disc diffusion method; format: functional
Staphylococcus aureus [9] = experiment: Ratio of MBC to MIC against heterogeneous vancomycin-intermediate Staphylococcus aureus Mu3 ATCC 700698; format: functional; in short: as §2
Staphylococcus aureus [10] = experiment: Bactericidal activity against Vancomycin-resistant Staphylococcus aureus HIP11714 assessed as bacterial killing incubated for over night; format: functional; in short: as §2
Staphylococcus aureus [11] = experiment: Bactericidal activity against heterogeneous vancomycin-intermediate Staphylococcus aureus Mu3 ATCC 700698 assessed as bacterial killing incubated for over night; format: functional; in short: as §2
Staphylococcus aureus [12] = experiment: Bactericidal activity against methicillin-resistant Staphylococcus aureus ATCC 43300 assessed as bacterial killing incubated for over night; format: functional; in short: as §2
Staphylococcus aureus [13] = experiment: Antibacterial activity against heterogeneous vancomycin-intermediate Staphylococcus aureus Mu3 ATCC 700698 assessed as bacterial growth inhibition incubated for 20 hrs by broth dilution method; format: functional; in short: as §1
Staphylococcus aureus [14] = experiment: Ratio of MBC to MIC against methicillin-resistant Staphylococcus aureus ATCC 43300; format: functional; in short: as §2
Enterobacter cloacae = experiment: Antibacterial activity against Enterobacter cloacae ATCC 23355 assessed as zone of inhibition by disc diffusion method; format: functional
Enterococcus faecalis = experiment: Antibacterial activity against vancomycin-susceptible Enterococcus faecalis ATCC 29212 assessed as zone of inhibition by disc diffusion method; format: functional
Staphylococcus aureus [15] = experiment: Antibacterial activity against methicillin-susceptible Staphylococcus aureus ATCC 25923 assessed as bacterial growth inhibition incubated for 20 hrs by broth dilution method; format: functional; in short: as §1
Staphylococcus aureus [16] = experiment: Antibacterial activity against methicillin-susceptible Staphylococcus aureus ATCC 25923 in presence of glutathione; format: functional
In short: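 Broth microdilution MIC: a 0.5 McFarland suspension from overnight culture was diluted 1:100 in cation-adjusted Mueller Hinton broth supplemented with glutathione 100 μM. It was exposed to serial dilutions for 20 h at 37 °C. MIC was taken as the lowest concentration with no visible growth.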

Staphylococcus aureus [17] = experiment: Ratio of MBC to MIC against vancomycin-intermediate resistant Staphylococcus aureus Mu50 ATCC 700699; format: functional; in short: as §2
Staphylococcus aureus [18] = experiment: Antibacterial activity against methicillin-susceptible Staphylococcus aureus ATCC 25923 assessed as zone of inhibition by disc diffusion method; format: functional
Staphylococcus aureus [19] = experiment: Ration of MBC to MIC against Vancomycin-resistant Staphylococcus aureus HIP11714; format: functional; in short: as §2
Klebsiella pneumoniae = experiment: Antibacterial activity against multidrug-resistant Klebsiella pneumoniae ATCC 700603 assessed as zone of inhibition by disc diffusion method; format: functional
[20] = test system: Staphylococcus epidermidis; experiment: Antibacterial activity against Staphylococcus epidermidis ATCC 14990 assessed as zone of inhibition by disc diffusion method; format: functional
Acinetobacter baumannii [21] = experiment: Antibacterial activity against multidrug-resistant Acinetobacter baumannii BAA 1605 assessed as zone of inhibition by disc diffusion method; format: functional
Staphylococcus aureus [22] = experiment: Ratio of MBC to MIC against methicillin-susceptible Staphylococcus aureus ATCC 25923; format: functional; in short: as §2
Staphylococcus aureus [23] = experiment: Antibacterial activity against methicillin-susceptible Staphylococcus aureus ATCC 25923 in presence of 5% v/v serum; format: functional
Staphylococcus aureus [24] = experiment: Antibacterial activity against vancomycin-resistant Staphylococcus aureus clinical isolate 10 assessed as bacterial growth inhibition after 20 hrs by broth microdilution assay; format: functional; in short: as §1
Enterococcus faecium = experiment: Antibacterial activity against vancomycin-resistant Enterococcus faecium ATCC 700221 assessed as zone of inhibition by disc diffusion method; format: functional
Staphylococcus aureus [25] = experiment: Bactericidal activity against methicillin-susceptible Staphylococcus aureus ATCC 25923 assessed as bacterial killing incubated for over night; format: functional
In short: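 5 μL from each well was spotted on agar and incubated overnight. MBC was taken as the lowest concentration with no visible growth.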

Staphylococcus aureus [26] = experiment: Antibacterial activity against hospital acquired methicillin-resistant Staphylococcus aureus ATCC 43300 assessed as zone of inhibition by disc diffusion method; format: functional
Staphylococcus aureus [27] = experiment: Antibacterial activity against vancomycin-intermediate Staphylococcus aureus clinical isolate 12 assessed as bacterial growth inhibition after 20 hrs by broth microdilution assay; format: functional; in short: as §1
Staphylococcus aureus [28] = experiment: Antibacterial activity against heterogeneous vancomycin-intermediate resistant Staphylococcus aureus Mu3 ATCC 700698 assessed as zone of inhibition by disc diffusion method; format: functional
Staphylococcus aureus [29] = experiment: Ratio of MBC to MIC against linezolid-resistant Staphylococcus aureus; format: functional; in short: as §2
Staphylococcus aureus [30] = experiment: Antibacterial activity against community acquired methicillin-resistant Staphylococcus aureus BAA 1747 assessed as zone of inhibition by disc diffusion method; format: functional
Staphylococcus aureus [31] = experiment: Antibacterial activity against vancomycin-intermediate resistant Staphylococcus aureus Mu50 ATCC 700699 assessed as zone of inhibition by disc diffusion method; format: functional
Staphylococcus aureus [32] = experiment: Antibacterial activity against vancomycin-resistant Staphylococcus aureus HIP11714 assessed as zone of inhibition by disc diffusion method; format: functional
Staphylococcus aureus [33] = experiment: Bactericidal activity against linezolid-resistant Staphylococcus aureus assessed as bacterial killing incubated for over night

Row | SMILES | diameter of the inhibition zone (DIZ) (Bacillus anthracis) [mm] | MIC (Staphylococcus aureus [1]) [µM] | MIC (Staphylococcus aureus [3]) [µM] | MIC (Staphylococcus aureus [4]) [µM] | MIC (Staphylococcus aureus [5]) [µM] | MIC (Staphylococcus aureus [6]) [µM] | MBC (Staphylococcus aureus [7]) [µM] | MIC (Staphylococcus aureus [8]) [µM] | Ratio (Staphylococcus aureus [9]) | MBC (Staphylococcus aureus [11]) [µM] | MBC (Staphylococcus aureus [12]) [µM] | MIC (Staphylococcus aureus [13]) [µM] | Ratio (Staphylococcus aureus [14]) | diameter of the inhibition zone (DIZ) (Enterococcus faecalis) [mm] | MIC (Staphylococcus aureus [15]) [µM] | MIC (Staphylococcus aureus [16]) [µM] | Ratio (Staphylococcus aureus [17]) | diameter of the inhibition zone (DIZ) (Staphylococcus aureus [18]) [mm] | diameter of the inhibition zone (DIZ) [20] [mm] | Ratio (Staphylococcus aureus [22]) | further results
1 | CCCCCCCSSc1ccccn1 | 50 | 25 | 25 (≈ 6.04 µg/mL) | 12.5 | 6.25 (≈ 1.51 µg/mL) | 3.13 (≈ 0.756 µg/mL) | 25 (≈ 6.04 µg/mL) | 6.25 (≈ 1.51 µg/mL) | >4 | > 50 | > 50 | 12.5 (≈ 3.02 µg/mL) | >8 | 10 | 12.5 (≈ 3.02 µg/mL) | 50 | 8 | >50 | >50 | >4 | diameter of the inhibition zone (DIZ) (Acinetobacter baumannii [2]): 0 mm; diameter of the inhibition zone (DIZ) (Escherichia coli): 0 mm; diameter of the inhibition zone (DIZ) (Pseudomonas aeruginosa): 0 mm; MBC (Staphylococcus aureus [10]): > 50 µM; diameter of the inhibition zone (DIZ) (Enterobacter cloacae): 0 mm; Ratio (Staphylococcus aureus [19]): >8; diameter of the inhibition zone (DIZ) (Klebsiella pneumoniae): 0 mm; diameter of the inhibition zone (DIZ) (Acinetobacter baumannii [21]): 0 mm; MIC (Staphylococcus aureus [23]): 25 µM; MIC50 (Staphylococcus aureus [24]): 6.25 µM (≈ 1.51 µg/mL); MIC90 (Staphylococcus aureus [24]): 12.5 µM (≈ 3.02 µg/mL); diameter of the inhibition zone (DIZ) (Enterococcus faecium): 10 mm; MBC (Staphylococcus aureus [25]): > 50 µM; diameter of the inhibition zone (DIZ) (Staphylococcus aureus [26]): 46 mm; MIC50 (Staphylococcus aureus [27]): 12.5 µM (≈ 3.02 µg/mL); MIC90 (Staphylococcus aureus [27]): 12.5 µM (≈ 3.02 µg/mL)
2 | CN[C@H](CC(C)C)C(=O)N[C@H]1C(=O)N[C@@H](CC(N)=O)C(=O)N[C@H]2C(=O)N[C@H]3C(=O)N[C@H](C(=O)N[C@H](C(=O)O)c4cc(O)cc(O)c4-c4cc3ccc4O)[C@H](O)c3ccc(c(Cl)c3)Oc3cc2cc(c3O[C@@H]2O[C@H](CO)[C@@H](O)[C@H](O)[C@H]2O[C@H]2C[C@](C)(N)[C@H](O)[C@H](C)O2)Oc2ccc(cc2Cl)[C@H]1O [VANCOMYCIN] | 26 | 0.78 | 0.78 (≈ 1.13 µg/mL) | 0.78 | > 50 | 3.13 (≈ 4.54 µg/mL) | 3.13 (≈ 4.54 µg/mL) | 0.39 (≈ 0.565 µg/mL) | 1 | 0.78 (≈ 1.13 µg/mL) | 0.78 (≈ 1.13 µg/mL) | 0.78 (≈ 1.13 µg/mL) | 2 | 21 | 0.78 (≈ 1.13 µg/mL) | 0.78 | 1 | 22 | 24 | 2 | diameter of the inhibition zone (DIZ) (Staphylococcus aureus [28]): 20 mm; Ratio (Staphylococcus aureus [29]): 2; diameter of the inhibition zone (DIZ) (Staphylococcus aureus [30]): 20 mm; diameter of the inhibition zone (DIZ) (Staphylococcus aureus [31]): 20 mm; diameter of the inhibition zone (DIZ) (Staphylococcus aureus [32]): 11 mm; MIC (Staphylococcus aureus [23]): 0.78 µM; MIC50 (Staphylococcus aureus [24]): > 50 µM; MIC90 (Staphylococcus aureus [24]): > 50 µM; diameter of the inhibition zone (DIZ) (Enterococcus faecium): 0 mm; MBC (Staphylococcus aureus [25]): 1.56 µM (≈ 2.26 µg/mL); diameter of the inhibition zone (DIZ) (Staphylococcus aureus [26]): 21 mm; MIC50 (Staphylococcus aureus [27]): 3.13 µM (≈ 4.54 µg/mL); MIC90 (Staphylococcus aureus [27]): 3.13 µM (≈ 4.54 µg/mL); MBC (Staphylococcus aureus [33]): 1.56 µM (≈ 2.26 µg/mL)
